Results reported in publication PMC4561207 (Child's nervous system : ChNS : official journal of the …, 2015).

Assay: Adverse events regardless of attribution
Assay type: in vivo, human
How it was run: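 Children with recurrent/refractory CNS tumours took oral drug once daily, continuously, in 28-day cycles. Dosing was stratified by EIACD use, with start/escalation levels 20–40 mg/m² (no EIACD) or 15–32 mg/m² (EIACD). Monitoring included weekly exam, serum chemistries, CBC and urine protein for 8 weeks, and TSH before each cycle. Events other than hypertension were graded by CTCAE v3, later v4.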

COc1cc2c(Oc3ccc4[nH]c(C)cc4c3F)ncnc2cc1OCCCN1CCCC1 [cediranib, Cediranib]
Abdominal pain, events (patients) (grade 1 AE): 5(5) | Acidosis, events (patients) (grade 1 AE): 7(5) | Alanine aminotransferase increased, events (patients) (grade 1 AE): 44(25) | Alkaline phosphatase increased, events (patients) (grade 1 AE): 4(3) | Anal mucositis, events (patients) (grade 1 AE): 1(1) | Anal pain, events (patients) (grade 1 AE): 1(1) | Anemia, events (patients) (grade 1 AE): 4(4) | Anorexia, events (patients) (grade 1 AE): 9(9) | Aspartate aminotransferase increased, events (patients) (grade 1 AE): 38(20) | Back pain, events (patients) (grade 1 AE): 4(3) | Blood bilirubin increased, events (patients) (grade 1 AE): 17(10) | Bone pain, events (patients) (grade 1 AE): 1(1) | Cardiac troponin I increased, events (patients) (grade 1 AE): 1(1) | Chest wall pain, events (patients) (grade 1 AE): 1(1) | Cholesterol high, events (patients) (grade 1 AE): 1(1) | Chronic kidney disease, events (patients) (grade 1 AE): 1(1) | Constipation, events (patients) (grade 1 AE): 7(4) | Cough, events (patients) (grade 1 AE): 4(4) | Creatinine increased, events (patients) (grade 1 AE): 3(2) | Dehydration, events (patients) (grade 1 AE): 2(2) | Depression, events (patients) (grade 1 AE): 3(3) | Diarrhea, events (patients) (grade 1 AE): 44(30) | Dizziness, events (patients) (grade 1 AE): 3(3) | Dry mouth, events (patients) (grade 1 AE): 1(1) | Dry skin, events (patients) (grade 1 AE): 1(1) | Dyspepsia, events (patients) (grade 1 AE): 3(3) | Edema face, events (patients) (grade 1 AE): 1(1) | Edema limbs, events (patients) (grade 1 AE): 2(2) | Endocrine disorders - Other, specify, events (patients) (grade 1 AE): 1(1) | Epistaxis, events (patients) (grade 1 AE): 6(5) | Eye disorders - Other, specify, events (patients) (grade 1 AE): 1(1) | Fatigue, events (patients) (grade 1 AE): 11(10) | Fecal incontinence, events (patients) (grade 1 AE): 2(2) | Fever, events (patients) (grade 1 AE): 2(2) | GGT increased, events (patients) (grade 1 AE): 1(1) | Gastritis, events (patients) (grade 1 AE): 2(2) | Gastrointestinal disorders - Other, specify, events (patients) (grade 1 AE): 1(1) | Headache, events (patients) (grade 1 AE): 21(12) | Hematuria, events (patients) (grade 1 AE): 5(3) | Hemoglobin increased, events (patients) (grade 1 AE): 11(6) | Hoarseness, events (patients) (grade 1 AE): 1(1) | Hypercalcemia, events (patients) (grade 1 AE): 6(3) | Hyperglycemia, events (patients) (grade 1 AE): 19(14) | Hyperkalemia, events (patients) (grade 1 AE): 3(3) | Hypermagnesemia, events (patients) (grade 1 AE): 14(9) | Hypernatremia, events (patients) (grade 1 AE): 8(5) | Hypertension, events (patients) (grade 1 AE): 21(14) | Hyperthyroidism, events (patients) (grade 1 AE): 2(2) | Hypoalbuminemia, events (patients) (grade 1 AE): 25(16) | Hypocalcemia, events (patients) (grade 1 AE): 23(14) | Hypoglycemia, events (patients) (grade 1 AE): 5(5) | Hypokalemia, events (patients) (grade 1 AE): 20(16) | Hypomagnesemia, events (patients) (grade 1 AE): 8(6) | Hyponatremia, events (patients) (grade 1 AE): 23(12) | Hypophosphatemia, events (patients) (grade 1 AE): 15(12) | Hypothyroidism, events (patients) (grade 1 AE): 10(10) | INR increased, events (patients) (grade 1 AE): 1(1) | Investigations - Other, specify, events (patients) (grade 1 AE): 2(2) | Joint effusion, events (patients) (grade 1 AE): 1(1) | Leukoencephalopathy, events (patients) (grade 1 AE): 1(1) | Lymphocyte count decreased, events (patients) (grade 1 AE): 13(10) | Malaise, events (patients) (grade 1 AE): 3(1) | Mucositis oral, events (patients) (grade 1 AE): 1(1) | Myalgia, events (patients) (grade 1 AE): 1(1) | Nausea, events (patients) (grade 1 AE): 18(13) | Nervous system disorders - Other, specify, events (patients) (grade 1 AE): 2(2) | Neutrophil count decreased, events (patients) (grade 1 AE): 13(8) | Non-cardiac chest pain, events (patients) (grade 1 AE): 2(2) | Oral pain, events (patients) (grade 1 AE): 2(2) | Pain in extremity, events (patients) (grade 1 AE): 6(5) | Pain, events (patients) (grade 1 AE): 3(3) | Palmar-plantar erythrodysesthesia syndrome, events (patients) (grade 1 AE): 4(4) | Platelet count decreased, events (patients) (grade 1 AE): 23(17) | Proteinuria, events (patients) (grade 1 AE): 22(14) | Rash acneiform, events (patients) (grade 1 AE): 2(2) | Rash maculo-papular, events (patients) (grade 1 AE): 6(5) | Rectal pain, events (patients) (grade 1 AE): 1(1) | Renal and urinary disorders - Other, specify, events (patients) (grade 1 AE): 1(1) | Respiratory, thoracic and mediastinal disorders - Other, specify, events (patients) (grade 1 AE): 1(1) | Serum amylase increased, events (patients) (grade 1 AE): 1(1) | Skin and subcutaneous tissue disorders - Other, specify, events (patients) (grade 1 AE): 1(1) | Stomach pain, events (patients) (grade 1 AE): 3(3) | Urinary frequency, events (patients) (grade 1 AE): 2(2) | Urinary retention, events (patients) (grade 1 AE): 2(2) | Vascular disorders - Other, specify, events (patients) (grade 1 AE): 2(2) | Voice alteration, events (patients) (grade 1 AE): 2(2) | Vomiting, events (patients) (grade 1 AE): 33(19) | Weight loss, events (patients) (grade 1 AE): 2(2) | White blood cell decreased, events (patients) (grade 1 AE): 17(14) | Abdominal pain, events (patients) (grade 2 AE): 5(5) | Alanine aminotransferase increased, events (patients) (grade 2 AE): 18(10) | Anemia, events (patients) (grade 2 AE): 1(1) | Anorexia, events (patients) (grade 2 AE): 6(6) | Arthralgia, events (patients) (grade 2 AE): 1(1) | Aspartate aminotransferase increased, events (patients) (grade 2 AE): 4(4) | Back pain, events (patients) (grade 2 AE): 1(1) | Blood bilirubin increased, events (patients) (grade 2 AE): 1(1) | Bone pain, events (patients) (grade 2 AE): 2(2) | Confusion, events (patients) (grade 2 AE): 1(1) | Constipation, events (patients) (grade 2 AE): 2(2) | Cough, events (patients) (grade 2 AE): 1(1) | Creatinine increased, events (patients) (grade 2 AE): 2(2) | Dehydration, events (patients) (grade 2 AE): 2(2) | Diarrhea, events (patients) (grade 2 AE): 16(11) | Dizziness, events (patients) (grade 2 AE): 2(1) | Dyspepsia, events (patients) (grade 2 AE): 1(1) | Dysphasia, events (patients) (grade 2 AE): 1(1) | Endocrine disorders - Other, specify, events (patients) (grade 2 AE): 1(1) | Fatigue, events (patients) (grade 2 AE): 10(10) | Fever, events (patients) (grade 2 AE): 1(1) | Flushing, events (patients) (grade 2 AE): 3(1) | Gastrointestinal disorders - Other, specify, events (patients) (grade 2 AE): 1(1) | Headache, events (patients) (grade 2 AE): 10(7) | Hemoglobin increased, events (patients) (grade 2 AE): 1(1) | Hydrocephalus, events (patients) (grade 2 AE): 2(2) | Hyperglycemia, events (patients) (grade 2 AE): 3(3) | Hypernatremia, events (patients) (grade 2 AE): 4(1) | Hypertension, events (patients) (grade 2 AE): 28(28) | Hypoalbuminemia, events (patients) (grade 2 AE): 9(7) | Hypocalcemia, events (patients) (grade 2 AE): 3(3) | Hypoglycemia, events (patients) (grade 2 AE): 1(1) | Hypomagnesemia, events (patients) (grade 2 AE): 1(1) | Hypophosphatemia, events (patients) (grade 2 AE): 6(4) | Hypothyroidism, events (patients) (grade 2 AE): 10(10) | Hypoxia, events (patients) (grade 2 AE): 1(1) | Intracranial hemorrhage, events (patients) (grade 2 AE): 4(4) | Lipase increased, events (patients) (grade 2 AE): 1(1) | Lymphocyte count decreased, events (patients) (grade 2 AE): 12(8) | Mucositis oral, events (patients) (grade 2 AE): 2(2) | Myalgia, events (patients) (grade 2 AE): 2(2) | Nausea, events (patients) (grade 2 AE): 4(4) | Nervous system disorders - Other, specify, events (patients) (grade 2 AE): 1(1) | Neutrophil count decreased, events (patients) (grade 2 AE): 8(5) | Non-cardiac chest pain, events (patients) (grade 2 AE): 1(1) | Pain in extremity, events (patients) (grade 2 AE): 3(3) | Pain, events (patients) (grade 2 AE): 1(1) | Palmar-plantar erythrodysesthesia syndrome, events (patients) (grade 2 AE): 10(7) | Pericardial effusion, events (patients) (grade 2 AE): 1(1) | Peripheral motor neuropathy, events (patients) (grade 2 AE): 2(2) | Platelet count decreased, events (patients) (grade 2 AE): 3(3) | Pleural effusion, events (patients) (grade 2 AE): 1(1) | Proteinuria, events (patients) (grade 2 AE): 15(14) | Respiratory, thoracic and mediastinal disorders - Other, specify, events (patients) (grade 2 AE): 1(1) | Reversible posterior leukoencephalopathy syndrome, events (patients) (grade 2 AE): 1(1) | Seizure, events (patients) (grade 2 AE): 3(3) | Skin and subcutaneous tissue disorders - Other, specify, events (patients) (grade 2 AE): 1(1) | Skin ulceration, events (patients) (grade 2 AE): 2(2) | Urinary retention, events (patients) (grade 2 AE): 1(1) | Vomiting, events (patients) (grade 2 AE): 6(6) | Weight loss, events (patients) (grade 2 AE): 2(2) | White blood cell decreased, events (patients) (grade 2 AE): 5(3) | Abdominal pain, events (patients) (grade 3 AE): 1(1) | Alanine aminotransferase increased, events (patients) (grade 3 AE): 7(6)
